Source: PubChem BioAssay
A selection: hits, their analogues and other compounds. The true share with any hit is near 1.3%.
RAD52 inh – inhibitors of human RAD52 DNA annealing. inhibition, % at 18.7 µM. 360,000 compounds, 0.46% hits. recombinant RAD52 DNA annealing, FRET fluorescence. P43351;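 active means every replicate showing at least 50% inhibition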
Target sequence (P43351 whole entry, looked up): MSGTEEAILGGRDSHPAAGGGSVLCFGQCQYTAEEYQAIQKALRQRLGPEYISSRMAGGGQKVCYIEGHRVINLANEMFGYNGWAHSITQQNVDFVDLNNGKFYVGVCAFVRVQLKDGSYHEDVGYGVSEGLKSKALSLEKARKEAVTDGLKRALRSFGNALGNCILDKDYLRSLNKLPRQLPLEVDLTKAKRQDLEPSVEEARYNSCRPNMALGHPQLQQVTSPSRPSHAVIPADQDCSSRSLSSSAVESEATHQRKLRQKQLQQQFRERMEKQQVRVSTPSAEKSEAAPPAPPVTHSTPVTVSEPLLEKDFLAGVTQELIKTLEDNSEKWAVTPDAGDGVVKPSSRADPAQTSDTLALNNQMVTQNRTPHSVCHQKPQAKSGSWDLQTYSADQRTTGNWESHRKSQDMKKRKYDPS
RAD54 inh – inhibitors of human RAD54 branch migration; RAD54 Holliday junction branch migration, FAM/BHQ fluorescence; 360,000 compounds, 0.14% hits; inhibition, % at 10.4 µM;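 active means mean normalized replicate activity at least 40 and at least half of replicates scoring 40 or more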;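 further: inhibitors cause a drop in the FAM fluorescence signal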
FN deposit inh – fibronectin deposition inhibition | inhibition, % at 12.6 µM | 350,000 compounds, 0.086% hits | AH1F fibroblasts, Alexa488-fibronectin deposition fluorescence, overnight | AID 743247;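 active means mean inhibition across replicates of 30% or more, regardless of how many single replicates reach that level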
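test system = AH1F fibroblasts assembling fluorescent fibronectin matrix | quantity = 10000 AH1F cells per well | buffer or medium = DMEM plus 2% serum, read in PBS | doses = single dose, pinned | incubation = 1 h cell attachment, overnight exposure to compound and label | detection = fluorescence at 485 nm excitation, 525 nm emission | read-out basis = inhibition from reduced deposited-fibronectin fluorescence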
PAX8 reporter – lowers PAX8-driven luciferase in RMG-I cells; RMG-I TPO-luciferase reporter, SteadyGlo, 24 h; inhibition, % at 12.6 µM; 360,000 compounds, 1.2% hits;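 active means mean replicate inhibition at least 60% with every replicate also reaching 60%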;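 further: luciferase light reporting Pax8 driven TPO promoter activity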
Each line names hits and unclear results; the compound was inactive in the other large screens; ! = not active in a repeat.

CCOc1ccc(Nc2nc(N)nc(CCl)n2)cc1	PAX8 reporter 110
CC(=O)NC(c1cccc([N+](=O)[O-])c1)c1ccc2cccnc2c1O (centres undefined)	none
Cc1c(Cc2ccccc2)c(=O)n2c([nH]c3ccccc32)c1C#N	none
O=C(N/N=C\c1c(O)ccc2ccccc12)c1ccc(Cn2cccn2)o1	PAX8 reporter 67 (no result: RAD52 inh)
COc1ccc(OCc2cccc(C(=O)Nc3cc(C)on3)c2)cc1	PAX8 reporter 96 (no result: RAD52 inh)
C[C@@H]1CN([C@H](C)CO)C(=O)c2cccc(NC(=O)CCCCCC(=O)Nc3ccccc3N)c2O[C@@H]1CN(C)Cc1ccc(C(F)(F)F)cc1	none (no result: RAD54 inh)
CCN(C(=O)COC(=O)c1ccc(S(=O)(=O)N2CCCc3ccccc32)cc1)C1CCS(=O)(=O)C1 (centres undefined)	PAX8 reporter 97 (no result: RAD54 inh)
O=C(C[n+]1ccc(CCSc2ccc(F)cc2)cc1)c1ccccc1	RAD54 inh 87 (no result: RAD52 inh, FN deposit inh, PAX8 reporter)
O=C(CCN1C(=O)/C(=C\c2ccccc2Cl)SC1=S)Nc1cccnc1	none
CN1c2ccc(-c3cccc(C#N)c3)cc2[C@H]2[C@H](CCN2S(=O)(=O)c2cccc(F)c2)[C@H]1CO	none (no result: RAD52 inh)
COc1ccccc1/C=C/C(=O)OCC(=O)N1CCN(S(=O)(=O)c2ccc(C)cc2C)CC1	none
C[C@H]1CCCCO[C@@H](CN(C)Cc2ccc(C(F)(F)F)cc2)[C@@H](C)CN([C@@H](C)CO)C(=O)c2cc(NC(=O)c3ccccc3)ccc2O1	PAX8 reporter 87.3 (no result: FN deposit inh)
CN(Cc1ccccc1)C(=O)c1ccc(Nc2nc(C(N)Cc3ccc(C(F)(F)F)cc3)cs2)nc1 (centres undefined)	PAX8 reporter 87
C[C@H](CO)N1C[C@H](C)[C@H](CN(C)Cc2ccc(Cl)c(Cl)c2)Oc2c(NC(=O)C3CC3)cccc2C1=O	none (no result: FN deposit inh, PAX8 reporter)
COc1ccc(Cn2c(SCc3cc(C)ccc3C)nc3cc(OC)c(OC)cc3c2=N)cc1	none (no result: RAD52 inh, FN deposit inh, PAX8 reporter)
CC(C)(C)C(=O)Nc1ccc(Sc2ccc([N+](=O)[O-])cc2)cc1	none (no result: RAD54 inh)
Cc1ccc(Nc2nc(N)nc(CCl)n2)cc1	PAX8 reporter 105
CCCCC(=O)NC(c1ccccc1Cl)c1ccc2cccnc2c1O (centres undefined)	PAX8 reporter 85.3
C#CCN(C[C@@H]1[C@@H](OC(=O)NCCCCCC)[C@@H](OC(=O)NCCCCCC)Cn2c(=O)ccc(=O)n21)S(=O)(=O)c1ccc(C)cc1	PAX8 reporter 113
C[n+]1ccc(/C=N/Nc2nc(Cl)c(C#N)c(Cl)c2Cl)cc1	PAX8 reporter 63
Cc1noc(C)c1S(=O)(=O)Nc1ccc2c(c1)C(=O)N([C@@H](C)CO)C[C@H](C)[C@@H](CN(C)C(=O)Nc1ccc(C(F)(F)F)cc1)OCCCC[C@@H](C)O2	PAX8 reporter 65 (no result: FN deposit inh)
C[C@H]1CCCCO[C@@H](CN(C)C(=O)NC2CCCCC2)[C@@H](C)CN([C@@H](C)CO)C(=O)c2cc(NC(=O)Nc3ccc(F)cc3)ccc2O1	none
CN(Cc1ccccc1)C(=O)c1ccc(Nc2nc(C(N)Cc3ccccc3)cs2)nc1 (centres undefined)	none
COc1ccc(Cl)cc1NC(=O)CSc1nc(Nc2ccccc2)nc(N2CCOCC2)n1	FN deposit inh 31
COc1cccc(S(=O)(=O)N2CCCCN3[C@H](C2)[C@@H](c2ccc(C#CC(C)C)cc2)[C@@H]3CO)c1	none (no result: FN deposit inh)
CCOC(=O)c1c[nH]n2c(=S)ncnc12	none
O=C(Cc1cccs1)NC(c1ccccc1)c1ccccc1	none (no result: RAD54 inh)
COc1cc(C2C3=C(COC3=O)Oc3cc4c(cc32)OCO4)cc(OC)c1O (centres undefined)	PAX8 reporter 90 (no result: RAD54 inh)
O=C(CCN1C(=O)/C(=C/c2ccccc2Cl)SC1=S)Nc1ccccc1C(=O)O	PAX8 reporter 100
COc1ccc(-c2cn(-c3ccc(Br)cc3)c3[n+]2CCS3)cc1	PAX8 reporter 65
Cc1ccc(S(=O)(=O)N2CC3(C)CN(S(=O)(=O)c4ccc(C)cc4)CC(C)(C2)C3=O)cc1	FN deposit inh 33.6 (no result: RAD52 inh, PAX8 reporter)
C[C@H]1CCCCO[C@H](CN(C)Cc2ccc(C(F)(F)F)cc2)[C@@H](C)CN([C@@H](C)CO)C(=O)c2cc(NC(=O)NC3CCCCC3)ccc2O1	none (no result: FN deposit inh)
O=C(C[C@H]1C[C@@H]2c3cc(NS(=O)(=O)c4ccc(F)cc4)ccc3O[C@@H]2[C@H](CO)O1)N1CCc2ccccc2C1	none
O=C(C[C@H]1CC[C@H]2[C@@H](COC[C@H](O)CN2S(=O)(=O)c2ccc(Cl)cc2)O1)NCCN1CCCC1	none
